The values that follow come from PMC2865185 (The FEBS journal, 2009).

The test system of data set [1] is EphA3 kinase domain. As to conditions: juxtamembrane peptide, ref [20], cited from earlier work.
For data set [2], the target named is T1, EphA3 kinase domain (wild-type) (Homo sapiens, UniProt P29320).
T1 sequence (P29320 621-882 limits assumed): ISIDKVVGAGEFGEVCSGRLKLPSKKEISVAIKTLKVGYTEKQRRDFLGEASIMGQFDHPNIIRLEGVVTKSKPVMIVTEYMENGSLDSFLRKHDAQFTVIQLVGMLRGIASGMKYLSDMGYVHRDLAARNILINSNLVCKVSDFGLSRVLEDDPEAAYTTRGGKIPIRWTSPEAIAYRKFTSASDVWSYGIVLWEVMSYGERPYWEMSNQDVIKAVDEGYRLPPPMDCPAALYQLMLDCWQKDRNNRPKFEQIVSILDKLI
Description: ADP-Quest kinase assay, wild-type EphA3 kinase domain. It counts as biochemical. As to conditions: for kcat/Km / kcat: 200 µM ATP, room temperature, ADP-Quest; for kcat: ± SD from two independent experiments, in duplicate. The essentials: (§1)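 EphA3 kinase domain, wild-type or point mutant made by site-directed mutagenesis, expressed in E. coli BL21 Gold (DE3). His-tag purified, thrombin-cleaved, gel-filtered, then autophosphorylated with 10 mM each ATP and MgCl2; free nucleotide removed by anion exchange. ADP-Quest fluorescence (ex 530/em 590 nm) at room temperature. Peptide 1–4000 µM, ATP 200 µM, enzyme 10 nM–5 µM. Duplicates, background-ADP corrected. Km/Vmax from Michaelis–Menten fit; SD from two independent experiments.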

Data set [3] has as its target T2, EphB4 (Homo sapiens, UniProt P54760).
T2 sequence (P54760 615-899 limits assumed): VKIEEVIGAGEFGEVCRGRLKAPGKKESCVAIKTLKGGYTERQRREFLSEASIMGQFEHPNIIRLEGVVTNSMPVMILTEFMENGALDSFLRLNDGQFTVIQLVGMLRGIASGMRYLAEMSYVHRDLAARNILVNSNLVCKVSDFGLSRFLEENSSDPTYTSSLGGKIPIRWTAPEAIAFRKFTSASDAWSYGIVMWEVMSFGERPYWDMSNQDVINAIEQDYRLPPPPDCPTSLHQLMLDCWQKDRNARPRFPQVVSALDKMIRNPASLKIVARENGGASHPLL
The experiment in a line: Isoform specificity of EPHOPT, EphB4. The data set is classed as biochemical. As to conditions: in words; EphB4, non-arginine at position 782. The method in brief:
(§2)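 Each kinase prepared by target. EphA5, EphA7 and EphB3 were autophosphorylated with 10 mM each ATP and MgCl2, then freed of nucleotide by anion exchange. EphB2 and EphB4 were bought in active form and used unmodified. ADP-Quest fluorescence read-out (ex 530/em 590 nm) at room temperature. Peptide substrate 1–4000 µM, ATP 200 µM, enzyme 10 nM–5 µM. Duplicates, background-corrected. Kinetic constants from Michaelis–Menten fit.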

Data set [4] in a line: Aqueous solubility of peptide. It counts as physicochemical. As to conditions: aqueous buffer.
For data set [5], the target named is T3, EphB3 (Homo sapiens, UniProt P54753).
T3 sequence (P54753 633-896 limits assumed): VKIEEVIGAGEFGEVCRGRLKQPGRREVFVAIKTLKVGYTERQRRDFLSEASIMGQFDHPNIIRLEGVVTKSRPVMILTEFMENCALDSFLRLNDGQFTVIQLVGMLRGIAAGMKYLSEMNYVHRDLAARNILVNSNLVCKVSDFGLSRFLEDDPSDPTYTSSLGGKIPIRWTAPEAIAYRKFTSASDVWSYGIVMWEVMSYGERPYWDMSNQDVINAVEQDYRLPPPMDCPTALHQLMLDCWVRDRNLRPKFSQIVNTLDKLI
Description: Isoform specificity of EPHOPT, EphB3. It counts as biochemical. As to conditions: in words. The essentials: as §2

Data set [6] addresses T4, EphB2 (Homo sapiens, UniProt P29323).
T4 sequence (P29323 621-884 limits assumed): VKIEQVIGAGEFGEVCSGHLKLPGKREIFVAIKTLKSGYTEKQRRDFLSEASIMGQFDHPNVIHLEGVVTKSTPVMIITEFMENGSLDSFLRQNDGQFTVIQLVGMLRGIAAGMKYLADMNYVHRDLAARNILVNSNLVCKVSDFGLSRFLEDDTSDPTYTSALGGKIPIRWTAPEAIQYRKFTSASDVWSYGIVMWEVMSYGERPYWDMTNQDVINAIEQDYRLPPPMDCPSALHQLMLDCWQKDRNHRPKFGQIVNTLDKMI
The experiment in a line: Isoform specificity of EPHOPT, EphB2. The data set is classed as biochemical. As to conditions: in words; EphB2, non-arginine at position 782. The essentials:
as §2

Data set [7] concerns the target T5, EphA3(K785E) (Homo sapiens, UniProt P29320, K785E).
T5 sequence (P29320 577-947 K785E limits assumed): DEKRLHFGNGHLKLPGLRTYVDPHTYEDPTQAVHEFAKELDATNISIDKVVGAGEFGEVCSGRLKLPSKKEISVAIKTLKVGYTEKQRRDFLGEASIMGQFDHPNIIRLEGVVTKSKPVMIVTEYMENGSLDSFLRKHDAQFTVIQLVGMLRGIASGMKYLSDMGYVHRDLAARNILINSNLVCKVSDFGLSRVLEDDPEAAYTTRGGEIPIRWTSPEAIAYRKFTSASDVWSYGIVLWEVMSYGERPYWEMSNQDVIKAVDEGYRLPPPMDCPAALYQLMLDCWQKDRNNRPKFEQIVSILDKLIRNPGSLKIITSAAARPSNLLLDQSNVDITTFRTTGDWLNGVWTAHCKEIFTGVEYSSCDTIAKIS
The experiment in a line: ADP-Quest kinase assay, EphA3 K785E mutant. It counts as biochemical. The essentials: as §1

For data set [8], the system named is EphA5, EphA7, EphB3, EphB4, EphB2 (relative to EphA3). Description: Isoform specificity of EPHOPT, other EPH kinase domains. The data set is classed as biochemical. The method in brief: as §2
Data set [9] deals with T6, EphA3(N830A) (Homo sapiens, UniProt P29320, N830A).
T6 sequence (P29320 621-882 N830A limits assumed): T1 sequence (P29320 621-882 limits assumed) with N210A
The experiment in a line: ADP-Quest kinase assay, EphA3 N830A mutant. It counts as biochemical. As to conditions: for kcat/Km / Km / kcat: 200 µM ATP, room temperature, ADP-Quest; for Km / kcat: peptide 1 to 4000 µM, ± SD from two independent experiments, in duplicate. The method in brief:
as §1

Data set [10] has as its target T7, EphA7 (Homo sapiens, UniProt Q15375).
T7 sequence (Q15375 633-894 limits assumed): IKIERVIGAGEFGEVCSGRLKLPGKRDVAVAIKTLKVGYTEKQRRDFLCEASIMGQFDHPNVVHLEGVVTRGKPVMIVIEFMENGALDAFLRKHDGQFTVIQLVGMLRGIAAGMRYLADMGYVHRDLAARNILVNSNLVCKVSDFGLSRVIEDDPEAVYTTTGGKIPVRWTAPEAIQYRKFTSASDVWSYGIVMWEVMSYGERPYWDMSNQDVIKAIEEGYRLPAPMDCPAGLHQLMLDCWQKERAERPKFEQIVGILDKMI
Description: Isoform specificity of EPHOPT, EphA7. It counts as biochemical. As to conditions: in words; EphA7, non-arginine at position 782. The method in brief: as §2

Where [11] appears, read: relative to juxtamembrane peptide.
[12] abbreviates: EphA3(K785E), 200 µM ATP, room temperature, ADP-Quest, ± SD from two independent experiments, in duplicate.
The mark [13] stands for this setting: EphA3 K785E mutant, 200 µM ATP, room temperature, ADP-Quest.
[14] abbreviates: EphA3 K785E mutant, peptide 1 to 4000 µM, 200 µM ATP, room temperature, ADP-Quest, ± SD from two independent experiments, in duplicate.
[15] abbreviates: EphA3(N830A) relative to wild-type.

Numbering of substitutions follows the chain as printed. Read-outs that look alike come from different tables or passages of the source. A value given as a limit tells only on which side of the number the result lay.

The term Km denotes the concentration of substrate that gives half-maximal velocity. As for “D^598PHTYEDPTQ^606 [juxtamembrane EphA3 peptide]”, in data set [1] (EphA3 kinase domain), the Km is 1000 ± 20 µM, the catalytic efficiency is 200 min⁻¹ mM⁻¹ and the kcat was 199 ± 9 min⁻¹. The kcat in [1] (quoted for comparison with EPHOPT) is listed as 199 per minute.
For the substance KQWDNYEKIW [OPTYK], in [2], the kcat/Km stood at 34270 M⁻¹ s⁻¹. The kcat in data set [2] (peptide 1 to 4000 µM) was found to be 220 ± 27 min⁻¹.
As usually defined, the solubility is the concentration that dissolves in the medium under given conditions. Low readings indicate a poorly soluble substance, high ones a readily soluble substance. As to KQWDNYEpYIW [EPHOPT], the kcat/Km was determined as 787030 M⁻¹ s⁻¹ in data set [2], 3020 M⁻¹ s⁻¹ in data set [7] (setting [13]), 0.835 µM/min in [9] (EphA3(N830A)) and 13900 M⁻¹ s⁻¹ in [9] (EphA3 N830A mutant). The kcat in [2] came to 850 ± 44 per minute; in data set [2] (peptide 1 to 4000 µM), 850 ± 44 min⁻¹; in data set [7] (setting [12]) it was 0.567 ± 0.012 s⁻¹; in data set [7] (setting [14]) it was 0.567 ± 0.012 s⁻¹; in data set [9] (EphA3 N830A mutant), 0.55 ± 0.0233 s⁻¹. Also, the “drop in Km” value in data set [2] (setting [11]) is given as “almost two orders of magnitude”. Besides, the “increase in catalytic efficiency” value in data set [2] (setting [11]) is reported as “over 200 -fold”. Moreover, the increase in kcat in [2] (setting [11]) is given as 4 -fold. The “catalytic efficiency (EphB4)” value in data set [3] is on record as “lower catalytic efficiencies”. In [4], the solubility is at least 100000 µM. Further, in data set [5], the “catalytic efficiency of EphB3 relative to EphA5” value is reported as “nearly as efficient as EphA5”. In addition, the “substrate affinity at EphB3 relative to EphA3” value in data set [5] is on record as “nearly identical substrate affinity as EphA3”. Also, the “catalytic efficiency (EphB2)” value in [6] was “lower catalytic efficiencies”. Further, the entries for the “decrease in catalytic efficiency” value in data set [7] (EphA3(K785E) relative to wild-type) and in [9] (setting [15]) were 260 -fold and “more than one order of magnitude decrease”, respectively. In [7] (EphA3(K785E) relative to wild-type enzyme), the “negative effect on Km” value is recorded as “about an order of magnitude”. Moreover, the Km in [7] (setting [14]) came out at 188 ± 64 µM; in data set [9] (EphA3 N830A mutant), 39.5 ± 0.7 µM. In data set [8] (EphA3 and five other EPH kinases, Supplemental Table S2), the “rank order of catalytic efficiency across isoforms” value is listed as “EphA3>EphA5≅EphB3>>EphA7≅EphB4>>EphB2”. Besides, in data set [8] (in words), the “selectivity for EphA3 over other EPH kinases” value is listed as “mildly to strongly selective for EphA3”. The “decrease in kcat/Km” value in data set [9] (setting [15]) is recorded as 56 -fold. The “catalytic efficiency (EphA7)” value in data set [10] is “lower catalytic efficiencies”.
In the case of KQWDNYEFIW [OPTYF], the kcat/Km was determined as 233880 M⁻¹ s⁻¹ in data set [2]; 0.155 µM/min in data set [7] (EphA3(K785E), 200 µM ATP, room temperature, ADP-Quest); 2580 M⁻¹ s⁻¹ in data set [7] (setting [13]); 3280 M⁻¹ s⁻¹ in [9] (EphA3 N830A mutant). The kcat in data set [2] is 421 ± 30 min⁻¹; in data set [2] (peptide 1 to 4000 µM), 421 ± 30 min⁻¹; in [7] (setting [12]), 0.383 ± 0.13 s⁻¹; in data set [7] (setting [14]), 0.383 ± 0.13 s⁻¹; in data set [9] (EphA3 N830A mutant), 0.5 ± 0.0233 s⁻¹. Also, in [2] (relative to EPHOPT), the “relative change in Km” value is reported as ~ 2 -fold. The “relative change in kcat” value in data set [2] (relative to EPHOPT) is reported as ~ 2 -fold. Also, the “weaker affinity (relative to EPHOPT)” value in data set [9] (EphA3(N830A), OPTYF versus EPHOPT) is 5 -fold. For the same substance, the Km in data set [9] (EphA3 N830A mutant) turned out to be 152 ± 35 µM.
